Assay results taken from ChEMBL document CHEMBL1275556, “High prevalence of plasmid-mediated quinolone resistance genes qnr and aac(6')-Ib-cr in clinical isolates of Enterobacteriaceae from nine teaching hospitals in China” (2008).
Converted amounts (≈) assume the structure as drawn.

Legend:
[1] = test system: Citrobacter freundii; assay: Antimicrobial activity against aac(6')-Ib-cr-positive Citrobacter freundii JS33T harboring qnrA gene by agar dilution method; assay type: functional
Outline: (§1)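 MICs were determined by the CLSI agar dilution method (M7-A7) and interpreted against CLSI M100-S17 breakpoints.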

[2] = test system: Citrobacter freundii; assay: Antimicrobial activity against aac(6')-Ib-cr-positive Citrobacter freundii JN1T by agar dilution method; assay type: functional; outline: as §1
[3] = test system: Enterobacter cloacae; assay: Antimicrobial activity against aac(6')-Ib-cr-negative Enterobacter cloacae GZ47T harboring qnrB gene by agar dilution method; assay type: functional
[4] = test system: Enterobacter cloacae; assay: Antimicrobial activity against aac(6')-Ib-cr-positive Enterobacter cloacae FJ63T harboring qnrS gene by agar dilution method; assay type: functional
[5] = test system: Enterobacter cloacae; assay: Antimicrobial activity against aac(6')-Ib-cr-negative Enterobacter cloacae FJ61 harboring GyrA S83I, GyrA D87A, ParC S80I mutant, wild-type GyrB and qnrS genes by agar dilution method; assay type: functional
[6] = test system: Escherichia coli; assay: Antimicrobial activity against aac(6')-Ib-cr-negative Escherichia coli PU12 harboring GyrA S83L mutant, wild-type GyrB, ParC and qnrS genes by agar dilution method; assay type: functional; outline: as §1
[7] = test system: Enterobacter cloacae; assay: Antimicrobial activity against aac(6')-Ib-cr-negative Enterobacter cloacae FJ67 harboring […] and qnrS genes by agar dilution method; assay type: functional
[8] = test system: Escherichia coli; assay: Antimicrobial activity against aac(6')-Ib-cr-positive Escherichia coli FJ3T harboring wild-type GyrA, ParC, GyrB and qnrB genes by agar dilution method
[9] = test system: Klebsiella pneumoniae; assay: Antimicrobial activity against aac(6')-Ib-cr-positive Klebsiella pneumoniae SY26 harboring GyrA S83I, ParC S80I mutant, wild-type GyrB and qnrB genes by agar dilution method; assay type: functional
Outline: (§2)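 MICs were determined on clinical isolates by CLSI agar dilution (M7-A7) and interpreted against CLSI M100-S17 breakpoints.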

[10] = test system: Klebsiella pneumoniae; assay: Antimicrobial activity against aac(6')-Ib-cr-positive Klebsiella pneumoniae GZ40T harboring qnrB gene by agar dilution method
[11] = test system: Citrobacter freundii; assay: Antimicrobial activity against aac(6')-Ib-cr-positive Citrobacter freundii PU55 harboring GyrA T83I, ParC S80I mutant, wild-type GyrB, qnrA genes by agar dilution method; assay type: functional; outline: as §1
[12] = test system: Klebsiella pneumoniae; assay: Antimicrobial activity against aac(6')-Ib-cr-positive Klebsiella pneumoniae WH99T harboring qnrB gene by agar dilution method; assay type: functional
Outline: (§3)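 Transconjugants were made by conjugating a qnr/aac(6')-Ib-cr donor with azide-resistant E. coli J53. Selection used Trypticase soy agar with sodium azide 150 µg/ml and sulfamethoxazole 180 µg/ml. […] MICs were read by CLSI agar dilution (M7-A7) and interpreted per M100-S17.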

[13] = test system: Enterobacter cloacae; assay: Antimicrobial activity against aac(6')-Ib-cr-negative Enterobacter cloacae WH42T harboring qnrA gene by agar dilution method; assay type: functional
[14] = test system: Enterobacter cloacae; assay: Antimicrobial activity against aac(6')-Ib-cr-negative Enterobacter cloacae FJ67T harboring qnrS gene by agar dilution method; assay type: functional
[15] = test system: Citrobacter freundii; assay: Antimicrobial activity against aac(6')-Ib-cr-negative Citrobacter freundii JN64T harboring qnrA gene by agar dilution method; assay type: functional; outline: as §1
[16] = test system: Klebsiella pneumoniae; assay: Antimicrobial activity against aac(6')-Ib-cr-positive Klebsiella pneumoniae WH99 harboring wild-type GyrA, ParC, GyrB and qnrB genes by agar dilution method; assay type: functional; outline: as §2
[17] = test system: Klebsiella pneumoniae; assay: Antimicrobial activity against aac(6')-Ib-cr-positive Klebsiella pneumoniae JN41T harboring qnrB gene by agar dilution method; assay type: functional; outline: as §3
[18] = test system: Citrobacter freundii; assay: Antimicrobial activity against aac(6')-Ib-cr-positive Citrobacter freundii PU55T harboring wild-type GyrA, ParC, GyrB and qnrA genes by agar dilution method
[19] = test system: Enterobacter cloacae; assay: Antimicrobial activity against aac(6')-Ib-cr-negative Enterobacter cloacae GZ51T harboring qnrA gene by agar dilution method; assay type: functional
[20] = test system: Klebsiella pneumoniae; assay: Antimicrobial activity against aac(6')-Ib-cr-negative Klebsiella pneumoniae SY22 harboring GyrA S83I, ParC S80I mutant, wild-type GyrB and qnrS genes by agar dilution method; assay type: functional; outline: as §1
[21] = test system: Escherichia coli; assay: Antimicrobial activity against Escherichia coli J53 harboring wild-type GyrA, ParC, GyrB genes by agar dilution method
[22] = test system: Klebsiella pneumoniae; assay: Antimicrobial activity against aac(6')-Ib-cr-positive Klebsiella pneumoniae JN41 harboring GyrA S83I, ParC S80I mutant, wild-type GyrB and qnrB genes by agar dilution method; assay type: functional; outline: as §2
[23] = test system: Enterobacter cloacae; assay: Antimicrobial activity against aac(6')-Ib-cr-negative Enterobacter cloacae SH39 harboring GyrA S83I, ParC S80I mutant, wild-type GyrB and qnrA genes by agar dilution method; assay type: functional
[24] = test system: Klebsiella pneumoniae; assay: Antimicrobial activity against aac(6')-Ib-cr-positive Klebsiella pneumoniae JN132 harboring GyrA S83I, ParC S80I mutant, wild-type GyrB and qnrB genes by agar dilution method; assay type: functional; outline: as §2
[25] = test system: Escherichia coli; assay: Antimicrobial activity against aac(6')-Ib-cr-negative Escherichia coli PU12T harboring wild-type GyrA, GyrB, ParC and qnrS genes by agar dilution method; assay type: functional; outline: as §1
[26] = test system: Citrobacter freundii; assay: Antimicrobial activity against aac(6')-Ib-cr-positive Citrobacter freundii TJ15T harboring wild-type GyrA, ParC, GyrB genes by agar dilution method; assay type: functional; outline: as §1
[27] = test system: Klebsiella pneumoniae; assay: Antimicrobial activity against aac(6')-Ib-cr-positive Klebsiella pneumoniae SY26T harboring wild-type GyrA, ParC, GyrB and qnrB genes by agar dilution method; assay type: functional
Outline: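 Transconjugants were made by conjugating a qnr/aac(6')-Ib-cr donor with azide-resistant E. coli J53. MICs were read by CLSI agar dilution (M7-A7) and interpreted per M100-S17.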

[28] = test system: Citrobacter freundii; assay: Antimicrobial activity against aac(6')-Ib-cr-positive Citrobacter freundii JS33 harboring GyrA T83I mutant, wild-type ParC, GyrB, qnrA and qnrB genes by agar dilution method; assay type: functional; outline: as §1
[29] = test system: Enterobacter cloacae; assay: Antimicrobial activity against aac(6')-Ib-cr-negative Enterobacter cloacae WH42 harboring wild-type GyrA, ParC, GyrB and qnrA genes by agar dilution method; assay type: functional
[30] = test system: Citrobacter freundii; assay: Antimicrobial activity against aac(6')-Ib-cr-positive Citrobacter freundii TJ15 harboring GyrA T83I, ParC S80I mutant, wild-type GyrB, qnrB genes by agar dilution method; assay type: functional; outline: as §1
[31] = test system: Enterobacter cloacae; assay: Antimicrobial activity against aac(6')-Ib-cr-negative Enterobacter cloacae SH39T harboring qnrA gene by agar dilution method; assay type: functional
[32] = test system: Enterobacter cloacae; assay: Antimicrobial activity against aac(6')-Ib-cr-negative Enterobacter cloacae GZ51 harboring qnrA gene by agar dilution method; assay type: functional
[33] = test system: Klebsiella pneumoniae; assay: Antimicrobial activity against aac(6')-Ib-cr-positive Klebsiella pneumoniae JN132T harboring qnrB gene by agar dilution method; assay type: functional; outline: as §3
[34] = test system: Enterobacter cloacae; assay: Antimicrobial activity against aac(6')-Ib-cr-negative Enterobacter cloacae FJ61T harboring qnrS gene by agar dilution method; assay type: functional
[35] = test system: Citrobacter freundii; assay: Antimicrobial activity against aac(6')-Ib-cr-negative Citrobacter freundii JN64 harboring GyrA T83I, wild-type ParC, GyrB and qnrA genes by agar dilution method; assay type: functional; outline: as §1
[36] = test system: Citrobacter freundii; assay: Antimicrobial activity against aac(6')-Ib-cr-positive Citrobacter freundii JN1 harboring GyrA T83I, ParC S80I mutant, wild-type GyrB and qnrA genes by agar dilution method; assay type: functional; outline: as §1
[37] = test system: Enterobacter cloacae; assay: Antimicrobial activity against aac(6')-Ib-cr-negative Enterobacter cloacae GZ47 harboring qnrB and qnrS genes by agar dilution method; assay type: functional
[38] = test system: Klebsiella pneumoniae; assay: Antimicrobial activity against aac(6')-Ib-cr-positive Klebsiella pneumoniae GZ40 harboring GyrA S83I, ParC S80I mutant, wild-type GyrB and qnrB genes by agar dilution method; assay type: functional; outline: as §1
[39] = test system: Klebsiella pneumoniae; assay: Antimicrobial activity against aac(6')-Ib-cr-negative Klebsiella pneumoniae SY22T harboring qnrS gene by agar dilution method; assay type: functional; outline: as §1
[40] = test system: Enterobacter cloacae; assay: Antimicrobial activity against aac(6')-Ib-cr-positive Enterobacter cloacae FJ63 harboring GyrA S83I, GyrA D87A, ParC S80I mutant, wild-type GyrB and qnrS genes by agar dilution method; assay type: functional
[41] = test system: Escherichia coli; assay: Antimicrobial activity against aac(6')-Ib-cr-positive Escherichia coli FJ3 harboring GyrA S83L, ParC S80R mutant, wild-type GyrB and qnrB genes by agar dilution method; assay type: functional; outline: as §1

## C[C@@H](O)[C@H]1C(=O)N2C(C(=O)O)=C(S[C@@H]3CN[C@H](C(=O)N(C)C)C3)[C@H](C)[C@H]12 [MEROPENEM]
[1]
  MIC: 0.032 µg/mL (≈ 0.0834 µM)
[2]
  MIC: 0.016 µg/mL (≈ 0.0417 µM)
[3]
  MIC: 0.016 µg/mL (≈ 0.0417 µM)
[4]
  MIC: 0.064 µg/mL (≈ 0.167 µM)
[5]
  MIC: 0.25 µg/mL (≈ 0.652 µM)
[6]
  MIC: 0.016 µg/mL (≈ 0.0417 µM)
[7]
  MIC: 0.032 µg/mL (≈ 0.0834 µM)
[8]
  MIC: 0.032 µg/mL (≈ 0.0834 µM)
[9]
  MIC: 0.125 µg/mL (≈ 0.326 µM)
[10]
  MIC: 0.016 µg/mL (≈ 0.0417 µM)
[11]
  MIC: 0.25 µg/mL (≈ 0.652 µM)
[12]
  MIC: 0.016 µg/mL (≈ 0.0417 µM)
[13]
  MIC: 0.016 µg/mL (≈ 0.0417 µM)
[14]
  MIC: 0.032 µg/mL (≈ 0.0834 µM)
[15]
  MIC: 0.016 µg/mL (≈ 0.0417 µM)
[16]
  MIC: 0.032 µg/mL (≈ 0.0834 µM)
[17]
  MIC: 0.016 µg/mL (≈ 0.0417 µM)
[18]
  MIC: 0.016 µg/mL (≈ 0.0417 µM)
[19]
  MIC: 0.016 µg/mL (≈ 0.0417 µM)
[20]
  MIC: 0.016 µg/mL (≈ 0.0417 µM)
[21]
  MIC: 0.016 µg/mL (≈ 0.0417 µM)
[22]
  MIC: 0.032 µg/mL (≈ 0.0834 µM)
[23]
  MIC: 0.125 µg/mL (≈ 0.326 µM)
[24]
  MIC: 0.032 µg/mL (≈ 0.0834 µM)
[25]
  MIC: 0.016 µg/mL (≈ 0.0417 µM)
[26]
  MIC: 0.016 µg/mL (≈ 0.0417 µM)
[27]
  MIC: 0.016 µg/mL (≈ 0.0417 µM)
[28]
  MIC: 0.125 µg/mL (≈ 0.326 µM)
[29]
  MIC: 0.125 µg/mL (≈ 0.326 µM)
[30]
  MIC: 0.032 µg/mL (≈ 0.0834 µM)
[31]
  MIC: 0.016 µg/mL (≈ 0.0417 µM)
[32]
  MIC: 0.064 µg/mL (≈ 0.167 µM)
[33]
  MIC: 0.032 µg/mL (≈ 0.0834 µM)
[34]
  MIC: 0.016 µg/mL (≈ 0.0417 µM)
[35]
  MIC: 0.25 µg/mL (≈ 0.652 µM)
[36]
  MIC: 0.125 µg/mL (≈ 0.326 µM)
[37]
  MIC: 0.032 µg/mL (≈ 0.0834 µM)
[38]
  MIC: 0.125 µg/mL (≈ 0.326 µM)
[39]
  MIC: 0.016 µg/mL (≈ 0.0417 µM)
[40]
  MIC: 1 µg/mL (≈ 2.61 µM)
[41]
  MIC: 0.032 µg/mL (≈ 0.0834 µM)

## Cc1cc(NS(=O)(=O)c2ccc(N)cc2)no1 [SULFAMETHOXAZOLE]
[1]
  MIC: > 256 µg/mL
[2]
  MIC: 32 µg/mL (≈ 126 µM)
[3]
  MIC: 256 µg/mL (≈ 1010 µM)
[4]
  MIC: > 256 µg/mL
[5]
  MIC: 16 µg/mL (≈ 63.2 µM)
[6]
  MIC: > 256 µg/mL
[7]
  MIC: > 256 µg/mL
[8]
  MIC: > 256 µg/mL
[9]
  MIC: > 256 µg/mL
[10]
  MIC: > 256 µg/mL
[11]
  MIC: > 256 µg/mL
[12]
  MIC: > 256 µg/mL
[13]
  MIC: > 256 µg/mL
[14]
  MIC: > 256 µg/mL
[15]
  MIC: > 256 µg/mL
[16]
  MIC: > 256 µg/mL
[17]
  MIC: > 256 µg/mL
[18]
  MIC: > 256 µg/mL
[19]
  MIC: > 256 µg/mL
[20]
  MIC: 64 µg/mL (≈ 253 µM)
[21]
  MIC: 16 µg/mL (≈ 63.2 µM)
[22]
  MIC: > 256 µg/mL
[23]
  MIC: > 256 µg/mL
[24]
  MIC: > 256 µg/mL
[25]
  MIC: > 256 µg/mL
[26]
  MIC: > 256 µg/mL
[27]
  MIC: > 256 µg/mL
[28]
  MIC: > 256 µg/mL
[29]
  MIC: > 256 µg/mL
[30]
  MIC: > 256 µg/mL
[31]
  MIC: 256 µg/mL (≈ 1010 µM)
[32]
  MIC: > 256 µg/mL
[33]
  MIC: > 256 µg/mL
[34]
  MIC: 16 µg/mL (≈ 63.2 µM)
[35]
  MIC: > 256 µg/mL
[36]
  MIC: 256 µg/mL (≈ 1010 µM)
[37]
  MIC: > 256 µg/mL
[38]
  MIC: > 256 µg/mL
[39]
  MIC: 16 µg/mL (≈ 63.2 µM)
[40]
  MIC: > 256 µg/mL
[41]
  MIC: > 256 µg/mL
